Results: paper PMC7649717 (Analytical chemistry, 2020)
Numbering of substitutions follows the chain as printed.

What was measured:
Experiment in all cases: isothermal titration calorimetry
Conditions in all cases: PBS, 298 K, 30 μM protein; GFP fusion
[1] = target: T1, GFP-RBP(L19A); ribose binding protein (RBP) (Escherichia coli, UniProt P02925, L44A/Q260A)
T1 sequence (P02925 26-296 L44A/Q260A): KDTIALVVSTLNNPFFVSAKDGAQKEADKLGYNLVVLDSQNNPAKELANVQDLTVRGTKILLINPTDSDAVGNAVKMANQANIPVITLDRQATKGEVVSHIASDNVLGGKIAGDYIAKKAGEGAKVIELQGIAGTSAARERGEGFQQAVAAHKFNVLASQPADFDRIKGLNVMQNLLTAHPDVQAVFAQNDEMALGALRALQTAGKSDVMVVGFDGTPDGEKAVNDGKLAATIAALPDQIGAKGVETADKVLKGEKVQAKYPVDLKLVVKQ

[2] = target: T2, GFP-RBP(L19A); ribose binding protein (RBP) (Escherichia coli, UniProt P02925, L44A)
T2 sequence (P02925 26-296 L44A): T1 sequence (P02925 26-296 L44A/Q260A) with A235Q
How it was run: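 GFP-RBP(L19A) expressed in E. coli BL21(DE3) and Ni-affinity purified with on-column 8 M urea unfolding and refolding to strip endogenous ribose, then size-exclusion in PBS. ITC at 298 K: cell held 30 μM protein in PBS against a deionized water reference; ribose at 10x protein concentration in PBS. Kd came from nonlinear regression fits of the binding isotherms.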

[3] = target: T3, GFP-RBP(L19A); ribose binding protein (RBP) (Escherichia coli, UniProt P02925, L44A/T160A/Q260A)
T3 sequence (P02925 26-296 L44A/T160A/Q260A): T1 sequence (P02925 26-296 L44A/Q260A) with T135A

OC1OC[C@@H](O)[C@@H](O)[C@H]1O (stereo partly drawn) [ribose]
Kd [1]: 10 µM
Kd [2]: 0.3 ± 0.1 µM
Kd [3]: 130 µM
